For one compound, Kd results are on record in BindingDB's records for doi:10.1021/jm00001a007 (Sandoz Pharma, 1995).

One test concerns the target D(1A) dopamine receptor (Bos taurus, UniProt Q95136). Description: Binding affinity towards Dopamine receptor D1 of calf striatal tissue using [3H]SCH-23390. In short, it runs like this:
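Calf striatal membranes, [3H]SCH-23390. Nonspecific binding defined with 1 μM unlabeled SCH-23390. IC50 from displacement curves converted via Cheng–Prusoff to KD, expressed as pKD.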

A further test deals with D(2) dopamine receptor (Bos taurus, UniProt P20288). Description: Binding affinity towards Dopamine receptor D2 of calf striatal tissue using [3H]spiperone. Put shortly:
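Calf striatal membranes, [3H]spiperone. Cinanserin (0.5 μM) masked 5-HT2A sites; nonspecific binding defined with haloperidol (5 μM). Displacement IC50 converted to KD (Cheng–Prusoff), reported as pKD.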

The target in test [1] is T1, Alpha-1A adrenergic receptor (Bos taurus, UniProt P18130).
T1 sequence (P18130 whole entry): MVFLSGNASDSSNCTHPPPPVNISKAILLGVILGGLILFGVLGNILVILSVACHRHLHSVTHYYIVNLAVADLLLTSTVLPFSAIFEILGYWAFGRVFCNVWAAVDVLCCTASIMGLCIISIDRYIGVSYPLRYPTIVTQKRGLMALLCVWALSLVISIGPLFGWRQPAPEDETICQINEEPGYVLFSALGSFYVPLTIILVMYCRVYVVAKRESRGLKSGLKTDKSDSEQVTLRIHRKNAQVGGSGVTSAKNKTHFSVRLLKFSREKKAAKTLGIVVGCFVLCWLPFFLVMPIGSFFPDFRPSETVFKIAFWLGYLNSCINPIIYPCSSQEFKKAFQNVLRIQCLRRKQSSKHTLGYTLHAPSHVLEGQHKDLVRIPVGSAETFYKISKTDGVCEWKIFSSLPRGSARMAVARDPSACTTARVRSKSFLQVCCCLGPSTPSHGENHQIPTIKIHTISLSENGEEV
Description: Binding affinity towards Alpha-1 adrenergic receptor of calf brain cortex using [3H]prazosin. Put shortly:
(§1)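 Membranes from fresh calf brain cortex. Nonspecific binding defined with 10 μM phentolamine for α1 ([3H]prazosin) and with 1 μM unlabeled clonidine for α2 ([3H]clonidine). IC50 converted to KD (Cheng–Prusoff), given as pKD.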

Test [2] has as its target T2, Alpha-2A adrenergic receptor (Bos taurus, UniProt Q28838).
T2 sequence (Q28838 whole entry): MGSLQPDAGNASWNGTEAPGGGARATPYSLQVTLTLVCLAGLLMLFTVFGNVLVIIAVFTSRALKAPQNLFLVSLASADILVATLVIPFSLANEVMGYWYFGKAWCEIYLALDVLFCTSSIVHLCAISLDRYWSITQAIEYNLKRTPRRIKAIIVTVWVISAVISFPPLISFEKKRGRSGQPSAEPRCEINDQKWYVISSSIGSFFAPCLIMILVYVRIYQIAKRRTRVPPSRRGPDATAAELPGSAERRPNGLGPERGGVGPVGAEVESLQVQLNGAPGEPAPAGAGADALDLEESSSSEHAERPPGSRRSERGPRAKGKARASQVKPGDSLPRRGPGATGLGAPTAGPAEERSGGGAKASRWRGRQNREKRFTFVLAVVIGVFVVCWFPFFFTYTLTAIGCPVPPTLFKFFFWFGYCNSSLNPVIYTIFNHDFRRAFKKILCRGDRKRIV
The test is described as follows: Binding affinity towards Alpha-2 adrenergic receptor of calf brain cortex using [3H]clonidine. Put shortly: as §1

Test [3] deals with 5-hydroxytryptamine 2A receptor. Description: Binding affinity towards 5-hydroxytryptamine 2A receptor in rat cortex preparations using [3H]ketanserin. In short, it runs like this:
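5-HT2 sites: rat cortex for 2A ([3H]ketanserin), porcine choroid plexus for 2C ([3H]mesulergine). Nonspecific binding defined with 10 μM mianserin. Displacement-curve IC50 converted to KD via Cheng–Prusoff; expressed as pKD.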

pKd: −log10 of the molar value. Where a name gives a salt, the structure may show the parent alone.

D(2) dopamine receptor, sequence (P20288 whole entry): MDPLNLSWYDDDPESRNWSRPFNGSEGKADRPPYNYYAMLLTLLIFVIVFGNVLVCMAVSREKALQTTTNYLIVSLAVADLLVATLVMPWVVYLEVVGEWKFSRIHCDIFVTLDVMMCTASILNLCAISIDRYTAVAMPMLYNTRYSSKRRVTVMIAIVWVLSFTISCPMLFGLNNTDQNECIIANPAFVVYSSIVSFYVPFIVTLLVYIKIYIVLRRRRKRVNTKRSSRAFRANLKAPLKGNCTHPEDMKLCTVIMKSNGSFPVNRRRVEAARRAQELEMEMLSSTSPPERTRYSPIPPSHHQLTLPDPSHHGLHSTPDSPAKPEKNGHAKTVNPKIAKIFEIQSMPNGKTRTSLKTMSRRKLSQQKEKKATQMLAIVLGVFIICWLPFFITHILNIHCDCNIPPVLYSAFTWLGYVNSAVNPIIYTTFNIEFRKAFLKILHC
D(1A) dopamine receptor, sequence (Q95136 whole entry): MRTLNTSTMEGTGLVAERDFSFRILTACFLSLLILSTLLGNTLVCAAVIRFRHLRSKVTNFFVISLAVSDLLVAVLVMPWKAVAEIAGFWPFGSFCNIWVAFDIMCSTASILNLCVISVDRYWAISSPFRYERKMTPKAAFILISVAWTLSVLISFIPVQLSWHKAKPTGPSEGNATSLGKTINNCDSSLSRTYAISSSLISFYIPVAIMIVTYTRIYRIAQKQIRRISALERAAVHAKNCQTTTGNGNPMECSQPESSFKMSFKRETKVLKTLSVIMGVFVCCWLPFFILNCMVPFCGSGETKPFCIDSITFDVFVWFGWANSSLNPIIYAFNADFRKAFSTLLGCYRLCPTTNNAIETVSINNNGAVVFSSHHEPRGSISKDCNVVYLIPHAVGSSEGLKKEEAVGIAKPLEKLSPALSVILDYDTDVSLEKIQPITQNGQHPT

As usually defined, the pKd is the negative decadic logarithm of the Kd, by convention in mol/L. Higher therefore signals a low Kd. For the compound `CN1CC[C@@H]2CN3CCc4cccc(c43)[C@@H]2C1` [SDZ SER 082 FUMARATE], the pKd is above 5.00 on D(1A) dopamine receptor; above 5.00 at D(2) dopamine receptor; 6.00 in test [1]; 6.00 in test [2]; 6.20 in test [3].
